Published values pooled from the literature.
RXFP3: Relaxin-3 receptor 1 (RXFP3, Homo sapiens, UniProt Q9NSD7)
BRAF: Serine/threonine-protein kinase B-raf (BRAF, Homo sapiens, UniProt P15056)
ELANE: Neutrophil elastase (ELANE, Homo sapiens, UniProt P08246)
ROS1: Proto-oncogene tyrosine-protein kinase ROS (ROS1, Homo sapiens, UniProt P08922)
MTOR: Serine/threonine-protein kinase mTOR (MTOR, Homo sapiens, UniProt P42345)
Delta-aminolevulinic acid dehydratase C162A/K59N: Delta-aminolevulinic acid dehydratase (Homo sapiens, UniProt P13716, C162A/K59N)
AVPR2: Vasopressin V2 receptor (AVPR2, Homo sapiens, UniProt P30518)
MAPK8: Mitogen-activated protein kinase 8 (MAPK8, Homo sapiens, UniProt P45983)
BACE1: Beta-secretase 1 (BACE1, Homo sapiens, UniProt P56817)
SMUG1: SMUG1 (Homo sapiens, UniProt Q53HV7)

| SMILES | target | test | setting | IC50 [µM] |
| --- | --- | --- | --- | --- |
| O=C(Nc1ccc(-c2nc(-c3ccc(Cl)cc3)no2)cc1)C1CC(=O)N(Cc2cccnc2)C1 (stereo not shown) | RXFP3 | cAMP, antagonist, TR-FRET | – | 1.49 |
| N#CC(C(=O)c1ccc(Cl)cc1Cl)=C1NC(=O)c2ccc(OCc3ccc4c(c3)OCO4)cc2N1 | Cytoplasmic dynein 2 heavy chain 1 (DYNC2H1, Homo sapiens, UniProt Q8NCM8) | ATPase activity, inhibitor | – | 11 |
| Nc1cccc(-c2cc3c(Oc4cccc(O)c4)ncnc3[nH]2)c1 | BRAF | cell-free assay, inhibitor | – | 0.832 |
| O=C(N/N=C/CN1CCCCC1)Nc1cc2c(Nc3ccc(F)c(Cl)c3)ncnc2cc1O[C@H]1CCOC1 | Epidermal growth factor receptor (EGFR, Homo sapiens, UniProt P00533, L858R/T790M) | enzyme activity, inhibitor | – | 0.0086 |
| CCOC(=O)c1nn(C(=O)C2CC2)c2ccccc2c1=O | ELANE | enzyme activity, inhibitor, fluorescence | – | 0.58 |
| CC(C)C[C@H](NC(=O)[C@H](Cc1ccccc1)NC(=O)[C@@H](N)Cc1ccc(O)cc1)C(=O)N[C@@H](Cc1ccccc1)C(=O)N[C@@H](CCCNC(=N)N)C(=O)N1CCC[C@H]1C(=O)N[C@@H](CCCNC(=N)N)C(=O)N[C@@H](CC(N)=O)C(N)=O | Neuromedin-U receptor 2 (Mus musculus, UniProt Q8BZ39) | ligand displacement, radioligand | – | 9.12e-05 |
| C=CC(=O)Nc1cc(Nc2nccc(Nc3cc(Cl)c(F)cc3C(C)(C)O)n2)c(OC)cc1N1CC[C@@H](N(C)C)C1 | ROS1 | enzyme activity, inhibitor | with preincubation | 0.937 |
| C[C@@H]1COCCN1c1nc(-c2cnc(N)nc2C(F)F)nc(N2CCOCC2)n1 | MTOR | ligand displacement, TR-FRET | – | 0.0324 |
| C=C(Cl)C(=O)Nc1cc(Nc2nc(Nc3cnn(C)c3)c3sccc3n2)c(OC)cc1N1CCN(C)CC1 | Epidermal growth factor receptor (EGFR, Homo sapiens, UniProt P00533, C797S/L858R/T790M) | enzyme activity, inhibitor, ELISA | – | > 1 |
| Cc1cccc(C(=O)Oc2c(Cl)nnc3ccccc23)c1 | ELANE | enzyme activity, inhibitor, fluorescence | – | 4.8 |
| CN1CCCN=C1/C=C/c1cccc(O)c1 | Delta-aminolevulinic acid dehydratase C162A/K59N | enzyme activity, inhibitor, absorbance | pH 8, with preincubation | 18 |
| NCCCC[C@H](NC(=O)[C@@H]1CCCN1C(=O)[C@@H]1CSSC[C@H](NC(=O)CNC(=O)CNC(=O)CN)C(=O)N[C@@H](Cc2ccc(O)cc2)C(=O)N[C@@H](Cc2ccccc2)C(=O)N[C@@H](CCC(N)=O)C(=O)N[C@@H](CC(N)=O)C(=O)N1)C(=O)NCC(N)=O | AVPR2 | ligand displacement, radioligand | cell membranes | 9.6 |
| COc1ccc(S(=O)(=O)ON=C2C=C(C)C(=O)C(C)=C2)cc1 | Histone acetyltransferase KAT5 (KAT5, Homo sapiens, UniProt Q92993) | enzyme activity, inhibitor, radiometric | – | > 100 |
| COc1ccc2c(Oc3ccc4c(C(=O)Nc5ccccc5N)cccc4c3)ccnc2c1 | MAPK8 | enzyme activity, inhibitor | – | > 0.5 |
| NC1=NCC(c2cccc3ccccc23)OC1 (stereo not shown) | BACE1 | enzyme activity, inhibitor, FRET | pH 5 | 1100 |
| CCN1CCN(c2c(Cl)cccc2NC(=O)c2ccc(Br)o2)CC1 | MAPK8 | enzyme activity, inhibitor, TR-FRET | – | 0.49 |
| Cc1ncsc1-c1ccc(CNC(=O)[C@@H]2C[C@@H](O)CN2C(=O)[C@@H](NC(=O)C2(F)CC2)C(C)(C)C)c(OCCOCCOCCN2CCN(c3cc(-c4ccccc4O)nnc3N)CC2)c1 | SWI/SNF-related matrix-associated actin-dependent regulator of chromatin subfamily A member 2, bromodomain (SMARCA2, Homo sapiens, UniProt P51531) | ligand displacement, TR-FRET | – | 2.4 |
| CC(=O)N[C@H]1CSSC[C@@H](C(=O)N[C@H](Cc2c[nH]c3ccccc23)C(N)=O)NC(=O)[C@@H](Cc2ccccc2)NC(=O)[C@H](CCCNC(=N)N)NC1=O | Melanocortin receptor 3 (MC3R, Homo sapiens, UniProt P41968) | ligand displacement, radioligand | – | > 5 |
| Cc1c(Cl)cccc1Nc1ccccc1C(=O)O | Delta-aminolevulinic acid dehydratase C162A/K59N | enzyme activity, inhibitor, absorbance | pH 8, with preincubation | 2.1 |
| CC(C)=CCCC(C)=CCc1c(O)cc2occ(-c3ccc(O)cc3)c(=O)c2c1O | BACE1 | enzyme activity, inhibitor | – | > 200 |
| CN1CCN(c2ccc(Nc3ncc4cc(C#N)c(=O)n(C5CCCC5)c4n3)cc2)CC1 | ROS1 | enzyme activity, inhibitor | – | 2.25 |
| O=C(Nc1ccc(-c2nc(-c3ccc(Br)cc3)no2)cc1)C1CC(=O)N(Cc2cccnc2)C1 (stereo not shown) | RXFP3 | cAMP, antagonist, TR-FRET | – | 3.08 |
| C=CC(=O)Nc1cc(Nc2nccc(-c3cn(C4CC4)c4ccccc34)n2)c(OC)cc1N(C)CCN(C)C | Epidermal growth factor receptor (EGFR, Homo sapiens, UniProt P00533, D761Y) | enzyme activity, inhibitor, TR-FRET | – | 0.00084 |

| SMILES | target | test | setting | IC50 [µM] |
| --- | --- | --- | --- | --- |
| O=C(Nc1ccn(Cc2ccc(O)cc2C(F)(F)F)n1)c1c(F)cccc1F | Short transient receptor potential channel 6 (TRPC6, Homo sapiens, UniProt Q9Y210) | ion current, inhibitor | – | > 10 |
| CC(C)(C)n1nc(-c2cnc3cc(OC4CC4)ccc3c2)c(C(N)=O)c1N | BRAF | cell-free assay | – | > 10 |
| Nc1ncc(-c2nc(N3CCOCC3)nc(N3C[C@H]4CC[C@@H](C3)O4)n2)c(C(F)F)n1 | MTOR | ligand displacement, TR-FRET | – | 0.0422 |
| O=Cc1cc(Br)cc(Br)c1O | Delta-aminolevulinic acid dehydratase C162A/K59N | enzyme activity, inhibitor, absorbance | pH 8, with preincubation | 22 |
| O=c1oc2c(O)c(O)cc3c(=O)oc4c(O)c(O)cc1c4c23 | DNA polymerase iota (Homo sapiens, UniProt Q9UNA4) | enzyme activity, inhibitor | – | 0.081 |
| Cc1cccc(C(=O)n2ncc(=O)c3ccccc32)c1 | ELANE | enzyme activity, inhibitor, fluorescence | – | 0.056 |
| CCCc1cc2cc(-n3nc(C)c4c3CC(C)(C)CC4=O)cc(N[C@H]3CC[C@H](O)CC3)c2c(=O)[nH]1 | Endoplasmin (HSP90B1, Canis lupus familiaris, UniProt P41148) | ligand displacement, FP | – | > 50 |
| O=C(Nc1ccc(Cl)c(Cl)c1)N1CCC(n2c(=O)[nH]c3c(Br)cccc32)CC1 | SMUG1 | enzyme activity, inhibitor | – | > 100 |
| Cc1cc2cc(c1)C(=O)N[C@H]([C@H](O)CN(Cc1cccc(C(C)C)c1)C(=O)OC(C)(C)C)CCC/C=C/CCCC2=O | BACE1 | enzyme activity, inhibitor | – | > 10 |
| CNc1nc(C)nc(N[C@H]2CCC[C@@H](C(=O)NCc3ccc(C#N)cc3C(F)(F)F)C2)n1 | Bifunctional epoxide hydrolase 2 (Ephx2, Mus musculus, UniProt P34914) | enzyme activity, inhibitor | – | 0.004 |
| O=C(Nc1ccc(-c2nc(-c3ccccc3)no2)cc1)C1CC(=O)N(Cc2cccnc2)C1 (stereo not shown) | RXFP3 | cAMP, antagonist, TR-FRET | – | 7.69 |
| O=C(O)c1cccnc1Nc1cccc(C(F)(F)F)c1 | Delta-aminolevulinic acid dehydratase C162A/K59N | enzyme activity, inhibitor, absorbance | pH 8, with preincubation | 13 |
| O=C(Nc1ccc(Cl)cc1)N1CCC(n2c(=O)[nH]c3c(Br)cccc32)CC1 | SMUG1 | enzyme activity, inhibitor | – | > 100 |
| CCOC(F)(F)c1nnc2cnc(-c3cnc(OCC(F)(F)F)c(F)c3)cn12 | Sodium channel protein type 8 subunit alpha (Rattus norvegicus, UniProt O88420) | ion current, inhibitor, patch clamp | – | 0.18 |
| CC(C)C[C@H](NC(=O)[C@@H]1COCCCCCCCC(=O)N2CCC[C@H]2C(=O)N1)C(=O)[C@@]1(C)CO1 | Proteasome Macropain subunit MB1 (PSMB5, Homo sapiens, UniProt P28074) | enzyme activity, inhibitor, fluorescence | – | > 10 |
| CCCS(=O)(=O)Nc1ccc(F)c(C(=O)c2c[nH]c3ncc(-c4ccc(CNC(=O)COCC(=O)NCc5ccc(-c6cnc7[nH]cc(C(=O)c8c(F)ccc(NS(=O)(=O)CCC)c8F)c7c6)cc5)cc4)cc23)c1F | Serine/threonine-protein kinase B-raf (BRAF, Homo sapiens, UniProt P15056, Q461A/V600E) | enzyme activity, inhibitor, ELISA | – | ~0.464 |
| COc1ccc(-c2coc3cc(O)c(CC=C(C)C)c(O)c3c2=O)c(O)c1 | BACE1 | enzyme activity, inhibitor | – | 42 |
| Oc1c2ccccc2c2c3c(cccc13)N=N2 | Non-receptor tyrosine-protein kinase TYK2 (TYK2, Homo sapiens, UniProt P29597) | enzyme activity, inhibitor | – | 0.44 |
| CCC(C)n1ncn(-c2ccc(N3CCN(c4ccc(OCC5COC(Cn6cncn6)(c6ccc(Cl)cc6Cl)O5)cc4)CC3)cc2)c1=O (stereo not shown) | AVPR2 | calcium signal, antagonist | – | 31.1 |
| CCOC(=O)c1nn(C(=O)c2cccc(C)c2)c2ccccc2c1=O | ELANE | enzyme activity, inhibitor, fluorescence | – | 0.21 |
| Cc1cc(Nc2cc(CN3CCOCC3)c3nc(C)c(Cc4ccc(Cl)cc4F)n3n2)n[nH]1 | Muscle, skeletal receptor tyrosine-protein kinase (MUSK, Homo sapiens, UniProt O15146) | enzyme activity, inhibitor, TR-FRET | – | 0.147 |
| Cc1cccc(-c2noc(-c3ccc(NC(=O)C4CC(=O)N(Cc5cccnc5)C4)cc3)n2)c1 (stereo not shown) | RXFP3 | cAMP, antagonist, TR-FRET | – | 4.04 |
| CC(C)=CCCC(C)=CCc1c(O)cc(O)c2c(=O)c(-c3ccc(O)cc3O)coc12 | BACE1 | enzyme activity, inhibitor | – | 45 |
